Experimental data pooled from the literature.
Each line is one published result; the experiments were not run side by side.
Effect on: cell growth or viability

O=C(C=Cc1cccc(F)c1)Nc1cc(-c2ccnc(N3CCC(O)CC3)c2)ccn1 — inhibition (HeLa; MTT; 5 µM): 82.7%
C=C(C)[C@@H]1CC[C@@H](C)C[C@H]1OCc1ccc(OC)cc1 — inhibition (HeLa; MTT; 30 µM, 72 h): 54%
O=C(C=Cc1ccccc1)Nc1cc(-c2ccnc(N3CCOCC3)c2)ccn1 — inhibition (HeLa; MTT; 5 µM): 74%
C[C@@H]1CC[C@@H]([C@](C)(O)CNCc2cccc(F)c2)[C@H](OCc2ccccc2)C1 — inhibition (HeLa; MTT; 10 µM, 72 h): 72.5%
COc1cc2ncnc(Nc3ccc4c(c3)/C(=C/c3cccc(Cl)c3)C(=O)N4C)c2cc1OC — IC50 (H22; MTT): 3840 nM
C[C@@H]1CC[C@@H]([C@](C)(O)Cn2cnc3ccccc32)[C@H](OCc2ccccc2)C1 — inhibition (HeLa; MTT; 30 µM, 72 h): 89%
Cc1c(C(=O)O)ccc2c3n(nc12)[C@@H]1[C@H](C3)N(CC2CC2)[C@@]2(C(=O)Nc3cc(Cl)ccc32)[C@H]1c1cccc(Cl)c1F — GI50 (U2OS; resazurin): > 2000 nM
Cc1cccc(/C=C/C(=O)Nc2cccc(-c3ccnc(N4CCC(O)CC4)c3)c2)c1 — inhibition (HeLa; MTT; 5 µM): 54.9%
C[C@@H]1CC[C@@H]([C@](C)(O)CNCc2cccc3ccccc23)[C@H](OCc2ccccc2)C1 — inhibition (HeLa; MTT; 30 µM, 72 h): 86.8%
Cc1cc(NC(=O)C=Cc2ccccc2)cc(-c2ccnc(N3CCC(O)CC3)c2)c1 — inhibition (HeLa; MTT; 5 µM): 26.6%
C=C(COCc1ccc(OC)cc1)[C@@H]1CC[C@@H](C)C[C@H]1OCc1ccc(OC)cc1 — inhibition (HeLa; MTT; 10 µM, 72 h): 39.2%
Cc1cccc(/C=C/C(=O)Nc2cc(-c3ccnc(N4CCC(O)CC4)c3)ccn2)c1 — inhibition (HeLa; MTT; 5 µM): 74.2%
Cc1nc(Nc2ccc3c(c2)/C(=C/c2ccccc2Cl)C(=O)N3)c2ccccc2n1 — IC50 (H22; MTT): 2140 nM
C#Cc1nc(C2=C(C)C(OC(=O)CCC)/C(=N/OC(=O)CCC)C2)cs1 (stereo not shown) — CC50 (U2OS): 5950 nM
C=CC(=O)NC1CCN(c2ncc3ncnc(Nc4ccc(Oc5ccc6c(c5)ncn6C)c(C)c4)c3n2)CC1 — EC50 (LS-411N): 11.6 nM
Cc1nc(N(C)c2ccc3c(c2)/C(=C/c2ccccc2Cl)C(=O)N3C)c2ccccc2n1 — IC50 (H22; MTT): 8980 nM
Cc1cccc(/C=C/C(=O)Nc2cccc(-c3ccnc(N4CCOCC4)c3)c2)c1 — inhibition (HeLa; MTT; 5 µM): 24.1%
COc1ccc(COC[C@@](O)(CNCc2ccc(F)cc2)[C@@H]2CC[C@@H](C)C[C@H]2OCc2ccc(OC)cc2)cc1 — inhibition (HeLa; MTT; 10 µM, 72 h): 95%
CC1(C)CCC2(CC1)N[C@@H](C(=O)N[C@@H]1CC[C@@H](C(N)=O)OC1)[C@H](c1ccnc(Cl)c1F)[C@]21C(=O)Nc2cc(Cl)ccc21 — GI50 (U2OS; resazurin; 72 h): > 1000 nM
